What all share (format): cell-based
Experiment [1] deals with T1, Glucocorticoid receptor (Homo sapiens, UniProt P04150).
T1 sequence (P04150 whole entry): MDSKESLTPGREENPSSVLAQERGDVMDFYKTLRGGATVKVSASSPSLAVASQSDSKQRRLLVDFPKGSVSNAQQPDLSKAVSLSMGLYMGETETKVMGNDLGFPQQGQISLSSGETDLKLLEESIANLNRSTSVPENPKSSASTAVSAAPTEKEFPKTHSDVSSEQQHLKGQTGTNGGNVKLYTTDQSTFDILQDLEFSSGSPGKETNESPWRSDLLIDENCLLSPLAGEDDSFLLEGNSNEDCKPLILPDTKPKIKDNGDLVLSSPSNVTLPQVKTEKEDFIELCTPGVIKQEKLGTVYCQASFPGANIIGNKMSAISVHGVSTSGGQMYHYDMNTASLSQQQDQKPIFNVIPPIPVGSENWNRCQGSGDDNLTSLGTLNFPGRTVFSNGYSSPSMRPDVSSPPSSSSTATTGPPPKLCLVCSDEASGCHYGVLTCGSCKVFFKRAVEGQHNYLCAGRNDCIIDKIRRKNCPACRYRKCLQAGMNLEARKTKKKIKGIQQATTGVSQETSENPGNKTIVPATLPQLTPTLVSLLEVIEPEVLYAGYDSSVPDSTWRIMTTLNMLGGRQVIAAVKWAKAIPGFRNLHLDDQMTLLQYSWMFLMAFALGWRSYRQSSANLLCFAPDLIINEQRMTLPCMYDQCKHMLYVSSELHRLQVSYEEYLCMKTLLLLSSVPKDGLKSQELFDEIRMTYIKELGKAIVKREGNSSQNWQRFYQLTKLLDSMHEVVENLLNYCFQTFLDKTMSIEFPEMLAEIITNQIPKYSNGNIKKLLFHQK
In words: Transrepression activity at glucocorticoid receptor in human A549 cells assessed as inhibition of PMA-stimulated AP1 response element by luciferase reporter gene assay.

The target in experiment [2] is T2, Mineralocorticoid receptor (Homo sapiens, UniProt P08235).
T2 sequence (P08235 whole entry): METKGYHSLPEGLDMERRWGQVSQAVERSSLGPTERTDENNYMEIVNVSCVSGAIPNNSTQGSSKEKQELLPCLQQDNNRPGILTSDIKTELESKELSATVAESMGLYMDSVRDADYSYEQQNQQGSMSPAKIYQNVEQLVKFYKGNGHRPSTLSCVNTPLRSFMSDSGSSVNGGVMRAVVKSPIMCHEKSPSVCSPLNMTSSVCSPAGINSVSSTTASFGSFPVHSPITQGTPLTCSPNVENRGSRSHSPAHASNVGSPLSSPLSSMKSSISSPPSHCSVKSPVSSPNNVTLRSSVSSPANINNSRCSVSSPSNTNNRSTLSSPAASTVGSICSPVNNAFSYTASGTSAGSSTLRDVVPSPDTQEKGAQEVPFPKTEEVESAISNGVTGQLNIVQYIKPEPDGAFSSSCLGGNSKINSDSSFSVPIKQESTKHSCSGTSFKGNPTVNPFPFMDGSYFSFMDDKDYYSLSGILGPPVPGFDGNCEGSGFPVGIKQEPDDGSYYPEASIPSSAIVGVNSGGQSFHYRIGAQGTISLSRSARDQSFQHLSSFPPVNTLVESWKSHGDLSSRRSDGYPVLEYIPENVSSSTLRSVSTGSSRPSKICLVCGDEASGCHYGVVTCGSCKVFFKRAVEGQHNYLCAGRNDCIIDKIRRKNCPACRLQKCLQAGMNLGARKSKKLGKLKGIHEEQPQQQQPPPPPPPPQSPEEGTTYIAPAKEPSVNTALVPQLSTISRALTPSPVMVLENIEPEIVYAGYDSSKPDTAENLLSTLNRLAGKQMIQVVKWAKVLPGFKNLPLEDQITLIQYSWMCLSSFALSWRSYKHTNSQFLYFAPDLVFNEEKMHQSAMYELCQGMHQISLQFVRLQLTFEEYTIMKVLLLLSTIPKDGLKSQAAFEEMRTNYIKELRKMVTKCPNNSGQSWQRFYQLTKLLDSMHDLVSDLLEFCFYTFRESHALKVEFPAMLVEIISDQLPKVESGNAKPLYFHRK
In words: Agonist activity at mineralocorticoid receptor in human A549 cells by fluorescence assay. In outline: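 A549 cells were run in MR agonist mode with aldosterone as positive control. EC50 was reported with % maximal efficacy, as means of duplicate experiments.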

The target in experiment [3] is T3, Glucocorticoid receptor (Homo sapiens) (UniProt P04150).
T3 sequence (whole entry): T1 sequence (P04150 whole entry)
In words: Transactivation activity at glucocorticoid receptor ligand binding domain (unknown origin) expressed in human Hela cells co-expressing GAL4 DNA binding domain assessed as NP-1-stimulated GRE activation by luciferase reporter gene assay relative to dexamethasone. In outline:
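HeLa line (NP-1) stably transfected with a GR-LBD chimera cloned into a GAL4 luciferase reporter was run in agonist mode. Direct GR-LBD activation was read as increased luciferase activity. […] Values are means of two or more experiments in triplicate.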

The target of experiment [4] is T3, Glucocorticoid receptor (Homo sapiens). Description: Transrepression activity at glucocorticoid receptor in human A549 cells assessed as inhibition of PMA-stimulated AP1 response element by luciferase reporter gene assay relative to dexamethasone. The gist of the method: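 Transrepression of AP-1 was run in A549 lung epithelial cells. […] Values are means of two or more experiments in triplicate.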
A general note: In a reporter assay the amount or activity of a reporter protein is the signal.

In general, EC50 refers to the concentration at which the effect is half-maximal. The term IC50 denotes the concentration needed to halve the response being measured. The low end stands for inhibition by little substance, the high end for a need for much substance. As to `CC(C)(C)NC(=O)NCC(C)(C)[C@@H](c1ccccc1)c1ccc2c(cnn2-c2ccc(F)cc2)c1`, the EC50 in experiment [1] was found to be 57 nM. Besides, the IC50 in experiment [2] was over 5000 nM. Besides, the results for the Efficacy in experiment [3] and in experiment [4] were 12% and 74%, respectively.
Regarding `CC(C)(CNC(=O)CC(F)(F)F)[C@@H](c1ccccc1)c1ccc2c(cnn2-c2ccc(F)cc2)c1`, in experiment [1], the EC50 stood at 12.4 nM. In addition, the IC50 in experiment [2] was over 5000 nM. In addition, the results for the Efficacy in experiment [3] and in experiment [4] were 65% and 91%, respectively.
On to `CC(C)(CNS(=O)(=O)CC(F)(F)F)[C@@H](c1ccccc1)c1ccc2c(cnn2-c2ccc(F)cc2)c1`, for which the EC50 in experiment [1] was 20.4 nM. For the same compound, in experiment [2], the IC50 was over 5000 nM. For the same compound, the Efficacy in experiment [3] was found to be 24%; in experiment [4], 74%.

Values taken from ChEMBL document CHEMBL2424625, “Synthesis and structure-activity relationships of novel indazolyl glucocorticoid receptor partial agonists” (Bioorg Med Chem Lett, 2013).
